Publication PMC10764114 (ACS Omega, 2023)

Experiments:
[1] = test system: U87-malignant glioma (ATCC-HTB-14); test: MTT assay, cytotoxicity against U87-malignant glioma cells; assay type: cell-based, human; details: Homo sapiens, Glioma cell; for viability at 10 µM / viability at 40 µM / viability at 80 µM / viability at 100 µM / viability at 150 µM: read-out: % cell viability U87; for IC50: read-out: IC50 (μM ± SEM U87)
Method in brief: (§1)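 Cells grown in DMEM (4.5 g/L glucose, 10% FBS, 1% penicillin/streptomycin) at 37 °C, 5% CO₂. Seeded at 1 × 10³ cells/well and left 24 h to adhere. Test compound added at 10, 40, 80, 100 or 150 μM for 48 h (text also states MTT added 24 h post-dosing). MTT in PBS added for 3 h, formazan dissolved in DMSO for 30 min, OD read at 550 nm, % viability calculated from absorbance.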

[2] = MTT assay, cytotoxicity against normal HEK293 cells; assay type: cell-based, human; details: human, HEK293 cells
Method in brief: as §1

CC(C)Cc1ccc(C(C)C(=O)NN=Cc2ccc(OCC(=O)NN=Cc3ccc(Cl)cc3Cl)cc2)cc1 (stereo not drawn) [5h, N′-(4-(2-(2-(2,4-Dichlorobenzylidene)hydrazinyl)-2-oxoethoxy)benzylidene)-2-(4-isobutylphenyl)propanehydrazide]
viability at 10 µM [1]: 50.2%
viability at 40 µM [1]: 50.1%
viability at 80 µM [1]: 48.8%
viability at 100 µM [1]: 46%
viability at 150 µM [1]: 43.6%
IC50 [1]: 120.1 ± 0.13 µM
viability at 48 h, 10 μM [2]: 84.1%
viability at 48 h, 40 μM [2]: 79.5%
viability at 48 h, 80 μM [2]: 69.1%
viability at 48 h, 100 μM [2]: 68.3%
viability at 48 h, 150 μM [2]: 67.1%

CC(C)Cc1ccc(C(C)C(=O)NN=Cc2ccc(OCC(=O)NN=Cc3cc(Br)c(O)c(Br)c3)cc2)cc1 (stereo not drawn) [5i, N′-(4-(2-(2-(3,5-Dibromo-4-hydroxybenzylidene)hydrazinyl)-2-oxoethoxy)benzylidene)-2-(4-isobutylphenyl)propanehydrazide]
viability at 10 µM [1]: 40.3%
viability at 40 µM [1]: 36.9%
viability at 80 µM [1]: 31.4%
viability at 100 µM [1]: 29.9%
viability at 150 µM [1]: 24.4%
IC50 [1]: 38.32 ± 0.1 µM
viability at 48 h, 10 μM [2]: 67.6%
viability at 48 h, 40 μM [2]: 57.4%
viability at 48 h, 80 μM [2]: 55.7%
viability at 48 h, 100 μM [2]: 49.9%
viability at 48 h, 150 μM [2]: 43.8%

CC(C)Cc1ccc(C(C)C(=O)NN=Cc2ccc(OCC(=O)NN=Cc3ccc(Br)cc3F)cc2)cc1 (stereo not drawn) [5j, N′-(4-(2-(2-(4-Bromo-2-fluorobenzylidene)hydrazinyl)-2-oxoethoxy)benzylidene)-2-(4-isobutylphenyl)propanehydrazide]
viability at 10 µM [1]: 187%
viability at 40 µM [1]: 128%
viability at 80 µM [1]: 94.2%
viability at 100 µM [1]: 93.1%
viability at 150 µM [1]: 78.6%
IC50 [1]: 43.71 ± 0.07 µM
viability at 48 h, 10 μM [2]: 44.5%
viability at 48 h, 40 μM [2]: 40.1%
viability at 48 h, 80 μM [2]: 38.4%
viability at 48 h, 100 μM [2]: 36.8%
viability at 48 h, 150 μM [2]: 26.3%

COc1ccc(C=NNC(=O)COc2ccc(C=NNC(=O)C(C)c3ccc(CC(C)C)cc3)cc2)cc1OC (stereo not drawn) [5l, N′-(4-(2-(2-(3,4-Dimethoxybenzylidene)hydrazinyl)-2-oxoethoxy)benzylidene)-2-(4-isobutylphenyl)propanehydrazide]
viability at 10 µM [1]: 97%
viability at 40 µM [1]: 88.4%
viability at 80 µM [1]: 84.9%
viability at 100 µM [1]: 84.2%
viability at 150 µM [1]: 79.7%
IC50 [1]: 72.83 ± 0.06 µM
viability at 48 h, 10 μM [2]: 30.5%
viability at 48 h, 40 μM [2]: 28.1%
viability at 48 h, 80 μM [2]: 25.9%
viability at 48 h, 100 μM [2]: 24.9%
viability at 48 h, 150 μM [2]: 24.2%

COc1ccc(C=NNC(=O)COc2ccc(C=NNC(=O)C(C)c3ccc(CC(C)C)cc3)cc2)c(O)c1 (stereo not drawn) [5m, N′-(4-(2-(2-(2-Hydroxy-4-methoxybenzylidene)hydrazinyl)-2-oxoethoxy)benzylidene)-2-(4-isobutylphenyl)propanehydrazide]
viability at 10 µM [1]: 142%
viability at 40 µM [1]: 138%
viability at 80 µM [1]: 34.5%
viability at 100 µM [1]: 134%
viability at 150 µM [1]: 128%
IC50 [1]: 150.5 ± 0.2 µM
viability at 48 h, 10 μM [2]: 26.2%
viability at 48 h, 40 μM [2]: 26.1%
viability at 48 h, 80 μM [2]: 24.2%
viability at 48 h, 100 μM [2]: 21.9%
viability at 48 h, 150 μM [2]: 18.6%

COc1ccc(C=NNC(=O)COc2ccc(C=NNC(=O)C(C)c3ccc(CC(C)C)cc3)cc2)cc1O (stereo not drawn) [5n, N′-(4-(2-(2-(3-Hydroxy-4-methoxybenzylidene)hydrazinyl)-2-oxoethoxy)benzylidene)-2-(4-isobutylphenyl)propanehydrazide]
viability at 10 µM [1]: 165%
viability at 40 µM [1]: 85.3%
viability at 80 µM [1]: 61.1%
viability at 100 µM [1]: 42.7%
viability at 150 µM [1]: 33.2%
IC50 [1]: 40.18 ± 0.07 µM
viability at 48 h, 10 μM [2]: 38.1%
viability at 48 h, 40 μM [2]: 28%
viability at 48 h, 80 μM [2]: 24.8%
viability at 48 h, 100 μM [2]: 16.9%
viability at 48 h, 150 μM [2]: 12.6%

CCN(CC)c1ccc(C=NNC(=O)COc2ccc(C=NNC(=O)C(C)c3ccc(CC(C)C)cc3)cc2)cc1 (stereo not drawn) [5o, N′-(4-(2-(2-(4-(Diethylamino)benzylidene)hydrazinyl)-2-oxoethoxy)benzylidene)-2-(4-isobutylphenyl)propanehydrazide]
viability at 10 µM [1]: 146%
viability at 40 µM [1]: 122%
viability at 80 µM [1]: 121%
viability at 100 µM [1]: 119%
viability at 150 µM [1]: 107%
IC50 [1]: 119.7 ± 0.25 µM
viability at 48 h, 10 μM [2]: 49%
viability at 48 h, 40 μM [2]: 42.9%
viability at 48 h, 80 μM [2]: 37.7%
viability at 48 h, 100 μM [2]: 35.8%
viability at 48 h, 150 μM [2]: 35.2%

COc1cccc(C=NNC(=O)COc2ccc(C=NNC(=O)C(C)c3ccc(CC(C)C)cc3)cc2)c1 (stereo not drawn) [5p, 2-(4-Isobutylphenyl)-N′-(4-(2-(2-(3-methoxybenzylidene)hydrazinyl)-2-oxoethoxy)benzylidene)propanehydrazide]
viability at 10 µM [1]: 151%
viability at 40 µM [1]: 122%
viability at 80 µM [1]: 93.7%
viability at 100 µM [1]: 93.7%
viability at 150 µM [1]: 93.5%
IC50 [1]: 90.68 ± 0.13 µM
viability at 48 h, 10 μM [2]: 49.9%
viability at 48 h, 40 μM [2]: 49.4%
viability at 48 h, 80 μM [2]: 49.2%
viability at 48 h, 100 μM [2]: 48.1%
viability at 48 h, 150 μM [2]: 39.3%

CC(C)Cc1ccc(C(C)C(=O)NN=Cc2ccc(OCC(=O)NN=Cc3ccc(F)cc3)cc2)cc1 (stereo not drawn) [5q, N′-(4-(2-(2-(4-Fluorobenzylidene)hydrazinyl)-2-oxoethoxy)benzylidene)-2-(4-isobutylphenyl)propanehydrazide]
viability at 10 µM [1]: 183%
viability at 40 µM [1]: 84%
viability at 80 µM [1]: 81.7%
viability at 100 µM [1]: 48.5%
viability at 150 µM [1]: 40.5%
IC50 [1]: 46 ± 0.08 µM
viability at 48 h, 10 μM [2]: 27.5%
viability at 48 h, 40 μM [2]: 25.4%
viability at 48 h, 80 μM [2]: 19.9%
viability at 48 h, 100 μM [2]: 19.7%
viability at 48 h, 150 μM [2]: 17.8%

CC(C)Cc1ccc(C(C)C(=O)NN=Cc2ccc(OCC(=O)NN=Cc3ccccc3O)cc2)cc1 (stereo not drawn) [5r, N′-(4-(2-(2-(2-Hydroxybenzylidene)hydrazinyl)-2-oxoethoxy)benzylidene)-2-(4-isobutylphenyl)propanehydrazide]
viability at 10 µM [1]: 109%
viability at 40 µM [1]: 81.4%
viability at 80 µM [1]: 72.8%
viability at 100 µM [1]: 45.5%
viability at 150 µM [1]: 40.6%
IC50 [1]: 43.66 ± 0.04 µM
viability at 48 h, 10 μM [2]: 39%
viability at 48 h, 40 μM [2]: 33.6%
viability at 48 h, 80 μM [2]: 32%
viability at 48 h, 100 μM [2]: 26.1%
viability at 48 h, 150 μM [2]: 25.1%

CC(C)Cc1ccc(C(C)C(=O)NN=Cc2ccc(OCC(=O)NN=Cc3cccc4ccccc34)cc2)cc1 (stereo not drawn) [5t, 2-(4-Isobutylphenyl)-N′-(4-(2-(2-(naphthalen-1-ylmethylene)hydrazinyl)-2-oxoethoxy)benzylidene)propanehydrazide]
viability at 10 µM [1]: 179%
viability at 40 µM [1]: 169%
viability at 80 µM [1]: 155%
viability at 100 µM [1]: 146%
viability at 150 µM [1]: 140%
IC50 [1]: 86.74 ± 0.26 µM
viability at 48 h, 10 μM [2]: 68.7%
viability at 48 h, 40 μM [2]: 58.9%
viability at 48 h, 80 μM [2]: 51%
viability at 48 h, 100 μM [2]: 47.3%
viability at 48 h, 150 μM [2]: 43%

CC(C)Cc1ccc(C(C)C(=O)NN=Cc2ccc(OCC(=O)NN)cc2)cc1 (stereo not drawn) [compound 4, N′-(4-(2-Hydrazinyl-2-oxoethoxy)benzylidene)-2-(4-isobutylphenyl)propanehydrazide]
viability at 10 µM [1]: 72.5%
viability at 40 µM [1]: 47.9%
viability at 80 µM [1]: 41.6%
viability at 100 µM [1]: 41.3%
viability at 150 µM [1]: 33.7%
IC50 [1]: 59.9 ± 0.08 µM
viability at 48 h, 10 μM [2]: 29.1%
viability at 48 h, 40 μM [2]: 28.6%
viability at 48 h, 80 μM [2]: 28.2%
viability at 48 h, 100 μM [2]: 26.3%
viability at 48 h, 150 μM [2]: 9.96%
